# Source: PubChem BioAssay (The Scripps Research Institute Molecular Screening Center)
# LEDGF integ inh: blocks HIV-1 LEDGF/p75-dependent DNA integration; 370,000 tested, 0.64% active; TR-FRET IN-LEDGF/p75 DNA integration, Eu/Cy5; inhibition, % at 3.7 µM; AID 743269;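 active = inhibition above the screen-wide mean plus 3 SD, cut at about 13% in these data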;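 note: signal is the Cy5 over europium emission ratio at 671 and 618 nm; 0% = plate median of compound wells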
# MBD2 inh: MBD2-methylated oligo binding inhibition; Q9UBB5; TR-FRET, MBD2 binding to methylated oligonucleotide; inhibition, % at 4.4 µM; 370,000 tested, 0.31% active; in the data active = inhibition above about 13%
# UHRF1 MBD2 ctr: UHRF1 methyl-DNA binding inhibition; Q96T88; UHRF1 binding to methylated oligo, TR-FRET; inhibition, % at 4.4 µM; 370,000 tested, 0.75% active; AID 687016; in the data active = inhibition above about 21%;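 note: UHRF1 SRA domain binding a hemimethylated CpG hairpin DNA probe; 0% = median of test compound wells and 100% = reference inhibitor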
# TDP2 inh: TDP2 (human) inhibition, absorbance primary screen; 370,000 tested, 0.34% active; inhibition, % at 12.8 µM; recombinant TDP2, T5PNP hydrolysis, p-nitrophenol absorbance 415 nm;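 active = inhibition above the mean of all tested compounds plus 3 SD, set per campaign, cut at about 25% in these data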;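 note: 0% = DMSO with enzyme and 100% = buffer with substrate but no TDP2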
# Target sequence (O95551 whole entry, looked up): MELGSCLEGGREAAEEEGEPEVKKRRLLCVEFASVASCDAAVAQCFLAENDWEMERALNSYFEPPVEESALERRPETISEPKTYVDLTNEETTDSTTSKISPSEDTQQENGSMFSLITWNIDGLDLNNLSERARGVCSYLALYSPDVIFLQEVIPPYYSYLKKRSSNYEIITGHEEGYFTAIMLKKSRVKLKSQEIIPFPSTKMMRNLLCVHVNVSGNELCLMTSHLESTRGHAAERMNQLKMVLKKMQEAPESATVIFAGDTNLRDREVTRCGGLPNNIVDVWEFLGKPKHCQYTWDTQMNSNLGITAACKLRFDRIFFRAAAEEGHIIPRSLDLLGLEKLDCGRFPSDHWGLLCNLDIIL
#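 Assay system: Recombinant human TDP2 | Quantity: 120 nM TDP2 per well | Incubation: 2 h at 37 °C | Signal: Epi absorbance | Evaluation: Percent inhibition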
# Numbers without * were called inactive; ! = repeats disagree. Shown are actives, neighbours in structure and some others; about 1.6% of the full set was active somewhere.
SMILES,LEDGF integ inh,MBD2 inh,UHRF1 MBD2 ctr,TDP2 inh
Cc1noc(C)c1S(=O)(=O)NCc1ccc(CN(C)C)cc1,0,3,33*,14
Cc1cc(C)nc(NC(=O)c2ccc(OC(C)C)cc2)n1,-2,2,-2,16
CC(C)C[C@@H](CN)NC(=O)c1nc[nH]c1C(=O)N[C@@H](C)C(=O)CNC[C@H](CC(C)C)NC(=O)c1nc[nH]c1C(=O)N[C@@H](CC(=O)O)C(=O)O,-3,-2,5,5
CCOc1ccc(N=CC2=C(O)CC(c3ccco3)CC2=O)cc1 (stereo not given),-2,-3,-3,12
N#Cc1c(N)sc(=S)c2c1CCCCC2,19*,10,21*,11
Cc1cc(C)c2sc(NNC(=O)c3ccc(S(=O)(=O)N4CCc5ccccc5C4)cc3)nc2c1,19*,1,-2,-4
Cc1ccc(-n2[nH]c(C)c(C=NCc3ccncc3)c2=O)cc1,-1,0,-6,15
COc1ccccc1N1CCN(C(=O)C2CCCN(S(=O)(=O)c3ccc4c(c3)oc(=O)n4C)C2)CC1 (stereo not given),-3,7,24*,-3
CC(C)(C)c1ccc(-c2noc(-c3ccc4c(c3)CCO4)n2)cc1,0,0,25*,11
Cc1cc(C)c2nc(NNC(=O)c3ccc(S(=O)(=O)N4CCc5ccccc5C4)cc3)sc2c1,20*,-2,-3,-11
Cc1ccc2cc(CN(CC3CCCO3)S(=O)(=O)c3ccccc3)c3nnnn3c2c1 (stereo not given),-2,-6,21*,-3
CCCc1nc2ccc(C(=O)OC)cn2c1Cc1ccccc1,-4,11,25*,4
COc1ccc(S(=O)(=O)N2CCC(C(=O)Nc3nnc(CCN4CCCCC4)s3)CC2)cc1,0,0,5,-10
COc1ccc(N2CCN(C(=O)c3cc4c(s3)-c3ccccc3S(=O)(=O)C4)CC2)cc1,1,5,22*,10
COc1ccc(C(C)=O)cc1COC(=O)CNC(=O)C1CCCCC1,1,-3,0,-6
O=C(O)c1ccccc1C1Nc2ccccc2C(=O)N1CCCN1CCOCC1 (stereo not given),3,5,40*,-2
Cc1cc(/C=N/N2CCN(C)CC2)c(C)n1-c1ccc(Cl)cc1,1,3,30*,5
Cc1cc(CSc2ccccc2)ccc1NC(=O)c1ccc(Br)cc1,0,-3,33*,1
O=C(CC12CC3CC(CC(C3)C1)C2)N1CCOCC1,1,3,7,2
CC(=O)Nc1nc(-c2ccc3ccccc3c2)cs1,3,0,0,-3
Cc1ccc(NS(=O)(=O)c2ccc(-c3cnc(C4CC4)o3)cc2)cc1,-2,-4,1,-17
O=C(CC1Sc2ccccc2NC1=O)NCc1cccc(Cl)c1 (stereo not given),1,6,-1,3
CCNC(=S)N/N=C(\C)c1cccc(C(F)(F)F)c1,5,-6,36*,9
CCN(CC)c1ccc(NC(=O)CN2CCN(CC(=O)Nc3ccccc3F)CC2)cc1,1,-2,-3,3
Cc1nn(C)c(C)c1/C=C/C(=O)O,4,13,39*,-1
SMILES,LEDGF integ inh,MBD2 inh,UHRF1 MBD2 ctr,TDP2 inh
CN(C)c1ncnc2c1ccn2C1OC(CO)C(O)C1O (stereo not given),-4,3,1,0
COc1ccc(C(=O)/C=C/c2ccc(O)cc2)c2c1CC(O)C(C)(C)O2 (stereo not given),2,3,-3,2
COc1ccc(Cc2c(-c3cccc(Br)c3)nc3ccc(Br)cn23)c(C)c1,2,8,19,-7
CCOC(=O)c1ccc(NC(=O)c2cc3ccccc3o2)cc1,1,3,26*,2
CCOC(=O)c1nc2cc3n(c(C)c-2c1C)C(C)C(C)=C3C (stereo not given),3,2,23*,4
COc1ccc(OCc2cc(C(=O)NC(C)Cn3cncn3)no2)c(Cl)c1 (stereo not given),7,9,27*,5
Cc1ccc(Cc2c(-c3ccccc3)nc3ccc(Br)cn23)cc1,1,7,22*,-1
O=C(Nc1ccc(OC(F)(F)F)cc1)c1[nH]ncc1[N+](=O)[O-],3,3,-1,-13
CCOC(=O)c1oc2c(C)c(O)ccc2c(=O)c1-c1nncn1-c1ccccc1,-1,-1,-3,5
Cc1c(CCC(=O)NCC(=O)NCC(=O)O)c(=O)oc2cc3oc4c(c3cc12)CCCC4,8,2,-3,-10
NS(=O)(=O)c1ccc(NC(=O)c2ccc3nccnc3c2)cc1,-1,-2,-2,-8
CCCc1nc2ccc(Br)cn2c1Cc1cccc(Cl)c1,-2,8,21*,2
O=C(CN1c2cccc3cccc(c23)S1(=O)=O)Nc1ccccc1,7,-9,69*,-3
O=C(C[n+]1cc(-c2ccc(F)cc2)n2c1CCC2)Nc1nc(-c2ccccc2)cs1,-4,-2,44*,3
COc1ccc(Cc2nnc(SCC(=O)NC3CCCC3)o2)cc1,1,1,45*,7
CCNC(=O)C1CCCN(C(=O)Cc2cccs2)CC1 (stereo not given),0,7,24*,11
Cc1ccc(C(C(=O)NC2CCCCC2)N(CCC(C)C)C(=O)CNC(=O)c2ccco2)o1 (stereo not given),4,7,21*,9
CC(=O)N(C)c1ccc(NCc2cc(=O)oc3cc(C)c(O)cc23)cc1,-1,-2,-1,5
CCN(C(=O)c1nn(-c2ccc(OC)cc2)c(=O)c2c1c1ccccc1n2C)c1ccc(OC)cc1,-1,7,22*,7
C=CCn1c(SCC(N)=O)nnc1-c1cnccn1,7,0,74*,-4
O=C(Nc1ccc(Oc2ccccc2)nc1)C1CCN(Cc2ccccc2)CC1,-2,-3,0,7
COC(=O)c1ccc(COC(=O)c2ccc(C)c(S(=O)(=O)N3CCCCC3)c2)cc1,-1,4,3,13
Cc1cc(C)c(NC(=O)CNC(=O)CN2C(=O)NC3(CCCc4ccccc43)C2=O)c(C)c1 (stereo not given),-1,-2,0,6
C=CCNC(=S)Nc1cccc(NC(=S)NCC=C)c1,1,1,18,0
O=C(Nc1ccc(Cl)cc1C(F)(F)F)c1ccccc1,-2,0,0,9
O=C(CN1C(=O)NC2NC(=O)NC21)N/N=C/c1ccccc1O (stereo not given),-2,-2,0,1
O=C(Cc1ccccc1)NN1C(=O)C2C(C1=O)C1C=CC2C12CC2 (stereo not given),6,1,24*,-10
Nc1nc(SCc2ccc(Br)cc2)[nH]c(=O)c1-c1ccccc1,0,8,29*,-6
